High-throughput results (PubChem BioAssay)
Scp-1 inhibitor = Scp-1 (human) phosphatase inhibition. Recombinant Scp1, phosphopeptide, malachite green phosphate absorbance. inhibition, % at 20 µM. 0.88% of 340,000 active;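 active = inhibition above about 50% at 20 µM, limit read from the data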;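 also: plate controls were DMSO wells with enzyme for no effect and wells lacking enzyme for full effect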
Target sequence (Q9GZU7 76-261 limits assumed): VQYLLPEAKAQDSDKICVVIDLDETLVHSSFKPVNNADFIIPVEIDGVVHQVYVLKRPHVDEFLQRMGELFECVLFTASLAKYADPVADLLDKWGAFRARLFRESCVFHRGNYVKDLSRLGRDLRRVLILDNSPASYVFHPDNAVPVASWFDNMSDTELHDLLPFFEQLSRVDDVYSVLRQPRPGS
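Material: truncated SCP-1 phosphatase (76-261aa) / Buffer or medium: 50 mM Tris acetate pH 5.5, 0.005% Tween-20, 10 mM MgCl2 / Compound dosing: one concentration, 20 µM, with 1.0% DMSO / Incubation: 45 min room-temperature reaction, 5 min colour, 30 min stabiliser / Detection: colorimetric free-phosphate detection, absorbance 630 nm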
NadD block = inhibitors of Staphylococcus aureus NadD; inhibition, % at 20 µM; 0.78% of 360,000 active; AID 602399; purified NadD enzyme, colorimetric absorbance read-out; in the data active = inhibition above about 26%
SUMO1 PPI mod = modulators of human SUMO1-mediated protein-protein interactions; AID 602429; inhibition, % at 20 µM; SUMO1 binding to a labelled peptide, TR-FRET, 1 h; 0.33% of 360,000 active; P63165; in the data active = inhibition above about 37%
Target sequence (P63165 whole entry, looked up): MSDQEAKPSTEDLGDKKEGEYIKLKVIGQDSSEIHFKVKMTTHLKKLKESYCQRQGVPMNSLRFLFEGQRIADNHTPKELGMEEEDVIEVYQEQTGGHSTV
DNMT1 inh = inhibitors of human DNMT1; P26358; DNMT1 molecular beacon, Hinp1I cleavage, fluorescence; inhibition (reported as % activation of signal), % at 10 µM; 0.83% of 360,000 active; AID 588458; in the data active = inhibition above about 50%
STEP block = STEP (human) phosphatase inhibition | recombinant STEP, OMFP fluorogenic substrate, fluorescence | 0.25% of 360,000 active | AID 588621 | P54829 | inhibition, % at 20 µM;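 active = inhibition at 20 µM, scaled per plate between control wells, above about 37%, limit read from the data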;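 also: 0% = DMSO with enzyme and substrate and 100% = substrate only without enzyme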
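Assay system: isolated STEP enzyme. Buffer or medium: pH 6.0 Bis-Tris with DTT and Tween 20. Also added: fluorogenic phosphatase substrate OMFP at 25 µM final. Dosing: 20 µM, 1% DMSO. Timing: 20 min reaction, room temperature, in the dark. Measured by: fluorescence intensity, excitation 480 nm, emission 540 nm. Evaluation: normalized % inhibition.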
LMPTP inh = blocks human LMPTP phosphatase. P24666. recombinant LMPTP-A, OMFP fluorogenic substrate, fluorescence intensity. inhibition, % at 20 µM. 0.22% of 360,000 active;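 active = compounds that cut the enzyme signal by at least half of the control window in the single-dose screen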;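 also: plate controls were DMSO wells with enzyme plus substrate for no effect and substrate without enzyme for full effect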
Target sequence (P24666 whole entry, looked up): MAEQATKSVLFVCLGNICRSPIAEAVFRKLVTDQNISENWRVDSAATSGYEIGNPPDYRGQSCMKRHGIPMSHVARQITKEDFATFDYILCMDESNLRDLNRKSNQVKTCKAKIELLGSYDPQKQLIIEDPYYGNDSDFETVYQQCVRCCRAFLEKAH
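Test system – LMPTP-A phosphatase enzyme · Quantity – 0.625 nM LMPTP-A final · Reagent – OMFP substrate, 400 µM final · Dosing – one test concentration per compound, 20 µM, with 3% DMSO overall · Timing – 50 min enzyme reaction at room temperature, protected from light · Detection – fluorescence intensity · Controls – substrate-only low control, DMSO enzyme-plus-substrate high control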
NadD conf = NadD (S. aureus) inhibition, single concentration confirmation | inhibition, % at 20 µM | purified S. aureus NadD, colorimetric enzyme assay | shares compounds with NadD block | AID 624309 | 13% of 2,000 active; in the data active = inhibition mostly above about 42%, no sharp cut-off; inactive = mostly below about 42%
* marks the source's active call; other numbers are inactive results; . = no result shown. Shown are actives, neighbours in structure and some others; about 2.3% of the full set was active somewhere.

SMILES | Scp-1 inhibitor | NadD block | SUMO1 PPI mod | DNMT1 inh | STEP block | LMPTP inh | NadD conf
Cn1c(=O)c2c([nH]c(=S)n2Cc2ccc(Cl)cc2)n(C)c1=O | 16.3 | 31.5* | 14.6 | 1.8 | 2.0 | 2.1 | 35.1
Cc1sc2nc3n(c(=O)c2c1C)CCCS3 | -4.2 | 1.4 | -0.1 | -0.6 | 5.1 | 0.0 | .
Cc1c(C(=O)N/N=C/c2ccc(-c3ccccc3[N+](=O)[O-])o2)sc(N)c1C#N | -6.5 | 35.8* | 16.0 | -18.5 | 3.1 | 3.0 | 20.5
Cc1ccc(Nc2nnc(C3C(=O)N(C)C4(C)CC3c3cc(Br)ccc3O4)s2)cc1 (configuration not stated) | 2.9 | 27.7* | -1.6 | -0.2 | 1.2 | 2.3 | 4.0
O=C(CSc1nnc(-c2cc3ccccc3cc2O)n1Cc1ccco1)N1CCc2ccccc2C1 | 5.7 | 41.0* | 0.0 | -1.7 | -0.3 | 4.5 | 53.6*
CC(=O)c1ccc(NC(=O)COC(=O)c2c3c(nc4ccccc24)/C(=C\c2cccs2)CCC3)cc1 | 6.1 | 27.2* | 0.3 | -21.3 | 0.1 | 4.6 | 10.8
Cc1ccc([C@H]2N[C@]3(CCCN(Cc4ccc(Cl)cc4)C3=O)[C@H]3C(=O)N(C)C(=O)[C@@H]23)cc1 | . | 4.9 | 4.0 | 3.8 | 1.4 | -1.8 | .
COc1ccc(N/C(=N/c2nc(C)cc(C)n2)NC(=O)Nc2ccc(Cl)c(Cl)c2)c(OC)c1 | 9.0 | 33.2* | 0.3 | 3.2 | -1.3 | 1.7 | 0.6
COC(=O)c1ccc(Cn2nnc3c(=O)[nH]c(C4CCCN(S(=O)(=O)c5cccc(Cl)c5)C4)nc32)cc1 (configuration not stated) | -1.1 | 32.6* | 3.2 | -2.2 | 0.7 | 3.4 | 14.7
CCNC(=O)N(C)c1c(CC)nc2ccc(C(=O)N3CCN(C(C)=O)CC3)cn12 | . | 2.4 | 2.8 | 3.1 | 2.6 | 0.1 | .
O=S(=O)(c1ccc2[nH]ccc2c1)N1CCCCCC1 | -7.9 | -3.7 | 3.2 | -3.1 | -2.6 | 0.3 | .
CCCCNC(=O)[C@@H]1CC=C[C@@H]2CCN(C3CC3)C(=O)[C@@H]21 | -8.2 | 0.6 | 0.6 | 2.1 | -0.7 | 0.1 | .
O=C(/C=C/c1ccc2c(c1)OCO2)N1CCN(c2n[nH]c(=O)[nH]c2=O)CC1 | -12.3 | -3.2 | -12.3 | -1.2 | -1.5 | -0.6 | .
CC1=C(C(=O)Nc2ccccc2)C(c2ccc(C)o2)n2c(s/c(=C\c3ccco3)c2=O)=N1 (configuration not stated) | 3.2 | 34.1* | 1.2 | -3.2 | 4.3 | 3.8 | 3.2
CC(C)C[C@H]1CN([C@@H](Cc2ccc(O)cc2)CN2CCC[C@@H]2CN2C(=S)NC[C@@H]2Cc2ccccc2)C(=S)N1CCc1ccccc1 | . | 31.8* | 3.6 | -33.8 | 1.8 | 3.2 | 9.4
Cn1c(=NC(=O)c2ccc(S(=O)(=O)N3CCCc4ccccc43)cc2)sc2cc(S(C)(=O)=O)ccc21 | -7.6 | 13.5 | -1.7 | -6.6 | 2.6 | -1.5 | .
Cc1sc2ncnc(N3CCC(C(=O)Nc4nnc(SCc5ccccc5F)s4)CC3)c2c1C | 9.1 | 46.7* | 1.1 | 0.9 | 0.9 | 1.7 | 3.8
Nc1ccc(Oc2ncccn2)c(Cl)c1 | 5.3 | -1.6 | -14.4 | 0.1 | -4.9 | 1.6 | .
CCCCNC(=O)C1C(c2ccc(C(F)(F)F)cc2)=Nc2ccccc2N1C(C)=O (configuration not stated) | . | . | -36.0 | . | . | -1.5 | .
Cc1ccc(NS(=O)(=O)c2ccc(Cl)c(C(=O)Nc3ccccc3-c3nc4ccccc4[nH]3)c2)cc1C | 9.2 | 46.9* | 2.0 | -36.3 | -4.2 | 3.3 | 13.0
COCCn1c(=O)[nH]c(=O)c2c1nc(-c1ccc(-c3ccc(Cl)cc3[N+](=O)[O-])o1)n2Cc1ccccc1 | -6.7 | 44.8* | -3.3 | -41.5 | 0.6 | 4.0 | 12.9
COc1ccccc1N1CCN(c2ccc3c(c2)S(=O)(=O)c2cccc(C(=O)NCc4cccc(F)c4)c2C3=O)CC1 | . | 30.9* | -11.1 | 2.1 | 6.2 | 3.4 | 18.4
